SENP7 inh: blocks the human protease SENP7. Q9BQF6. recombinant SENP7, Z-RLRGG-aminoluciferin luminescence, 40 min. inhibition, % at 5 µM. hit rate 1.5% among 330,000. AID 434973;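 active means inhibition above about 50% at the single test dose, limit read from the data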;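 further: plate controls were DMSO with enzyme for no effect and no enzyme buffer wells for full effect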
HSP90 inh: HSP90 refolding inhibition in rabbit reticulocyte lysate; luciferase refolding luminescence, 3 h; inhibition, % at 5.6 µM; hit rate 0.91% among 290,000;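 active means inhibition above the screen-wide mean plus 3 SD, computed separately per campaign, cut at about 16% in these data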;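 further: 0% = DMSO wells and 100% = 60 µM geldanamycin wells; inhibitors lower the luminescence because luciferase stays unfolded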
SENP8 block-1: inhibitors of human SENP8 protease; recombinant SENP8, Nedd8 substrate fluorescence; inhibition, % at 20 µM; hit rate 0.64% among 360,000; AID 602440; in the data active means inhibition mostly above about 40%, no sharp cut-off; inactive means mostly below about 27%
Target sequence (Q96LD8 whole entry, looked up): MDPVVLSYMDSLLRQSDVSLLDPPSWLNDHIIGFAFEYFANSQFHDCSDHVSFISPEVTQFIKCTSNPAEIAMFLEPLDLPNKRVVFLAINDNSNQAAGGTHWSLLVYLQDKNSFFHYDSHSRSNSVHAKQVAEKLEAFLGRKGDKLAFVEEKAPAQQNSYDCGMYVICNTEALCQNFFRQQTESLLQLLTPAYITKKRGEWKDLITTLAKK
SENP1 inh: blocks the human SENP1 SUMO protease catalytic domain; hit rate 0.21% among 360,000; inhibition, % at 10 µM; recombinant SENP1 catalytic domain, CyPet-SUMO1-YPet FRET cleavage; Q9P0U3; AID 624204;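 active means inhibition at least 30% at 10 µM, raw YFP signal under a set limit, fluorescence ratio 0.5 to 1.5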;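 further: 0% = enzyme with DMSO and 100% = no enzyme wells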
Target sequence (Q9P0U3 419-644 limits assumed): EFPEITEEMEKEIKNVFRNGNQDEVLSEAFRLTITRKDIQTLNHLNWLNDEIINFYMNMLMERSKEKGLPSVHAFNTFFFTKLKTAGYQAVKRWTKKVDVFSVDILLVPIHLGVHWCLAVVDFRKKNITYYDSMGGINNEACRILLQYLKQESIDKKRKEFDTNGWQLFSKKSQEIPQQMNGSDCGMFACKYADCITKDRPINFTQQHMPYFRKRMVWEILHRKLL
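Assay system: hSENP1 catalytic domain, recombinant. Amount: SENP1 enzyme, 20 pM final. Schedule: 50 min reaction, RT, dark. Technique: FRET, CFP and YFP emission. Control set: no-enzyme wells low, DMSO-plus-enzyme wells high control.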
SENP6 block: inhibitors of human SENP6 protease. Recombinant SENP6 catalytic domain, aminoluciferin luminescence. inhibition, % at 10 µM. hit rate 1.8% among 330,000;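 active means inhibition above about 50% at the single tested dose, limit read from the data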;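 further: plate controls were DMSO wells with enzyme for no effect and DMSO wells lacking enzyme for full effect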
SENP8 block-2: blocks the human protease SENP8. Q96LD8. purified SENP8, Z-RLRGG-aminoluciferin cleavage, luminescence. inhibition, % at 10 µM. hit rate 1.2% among 330,000. AID 2540; in the data active means inhibition above about 50%
HSP90 inh confirm: confirmation of HSP90 inhibitors; shares compounds with HSP90 inh; rabbit reticulocyte lysate, luciferase refolding luminescence, 3 h; inhibition, % at 5.9 µM; hit rate 64% among 2,300; AID 1846; in the data active means inhibition above about 18%;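 further: 0% = vehicle wells and 100% = reference inhibitor wells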
FLuc counter: counter-screen for HSP90 inhibitors: inhibitors of firefly luciferase; inhibition, % at 5.9 µM; shares compounds with HSP90 inh; purified native firefly luciferase, luminescence; hit rate 48% among 2,300;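 active means inhibition above the mean inhibition of all tested sample wells plus 3 SD, cut at about 10% in these data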;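 further: 0% = DMSO with luciferase and 100% = wells lacking luciferase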
* = called active by the depositor; i = inactive; . = no result given. Only some compounds are listed: those with a hit (about 2.9% of all), similar ones and a draw of the others.

SMILES	SENP7 inh	HSP90 inh	SENP8 block-1	SENP1 inh	SENP6 block	SENP8 block-2	HSP90 inh confirm	FLuc counter
CCOC(=O)c1cc2c(nc1N)CCCC2	-6.7	-4.2	-390.8	-0.1	-26.6	-4.2	.	.
Cc1nc2c(-c3ccc(Cl)cc3)cnn2c(N)c1-c1ccc(F)cc1	-11.4	68.9*	-269.5	-1.3	0.7	-20.9	67.3*	68.3*
COc1cc(/C=N/NC(=Nc2ccc(C)cc2)c2nc3ccccc3s2)ccc1O	5.5	57.3*	-310.1	0.4	8.9	9.8	56.8*	49.2*
CCOc1cc(CN2CCN(CCc3ccccc3)C(CCO)C2)ccc1OC (stereo not given)	-6.7	26.7*	1.0	1.8	-21.2	-8.5	-2.5	-6.0
CC1(C)CCC[C@@]2(C)CC=C(C(=O)O)[C@@H]3C[C@]312	-0.1	.	20.4	4.5	-0.4	1.7	.	.
Fc1ccccc1OCC1CCCN(Cc2nc(CC3CC3)no2)C1 (stereo not given)	5.6	-8.5	10.8	-0.9	11.5	-7.3	.	.
COc1ccc2cc(C(=O)N/N=C/c3sc4ccccc4c3O)ccc2c1	4.5	17.5*	-135.4	-28.6	13.9	2.8	0.0	-9.8
NC(CCc1ccccc1)c1csc(NC(=O)Nc2cccc(C(F)(F)F)c2)n1 (stereo not given)	.	.	23.0	-0.9	.	.	.	.
CCOC(=O)C(CCCP(=O)(c1ccccc1)c1ccccc1)(NC(C)=O)C(=O)OCC	-1.8	23.4*	22.7	1.5	-17.2	-6.4	-8.9	-11.9
Cc1ccc(NC(=O)CN2C(=O)S/C(=C\c3ccc(-c4cccc(C(=O)O)c4C)o3)C2=O)cc1	-0.8	25.6*	.	.	-2.6	7.0	24.1*	-5.8
COc1ccc(C(=O)O/N=C/c2ccc(S(=O)(=O)c3ccc(Cl)cc3)nc2)cc1	-7.3	.	-123.7	3.9	20.1	-0.8	.	.
Cc1ccc(S(=O)(=O)NCCCNS(=O)(=O)c2ccccc2)cc1	-0.9	24.8*	4.7	-0.4	-33.2	-4.9	-7.5	-8.4
CN(C(=O)C1CCC(=O)N(CCCN2CCCC2=O)C1)C(C1CC1)C1CC1 (stereo not given)	6.3	-2.7	7.3	0.5	14.6	4.3	.	.
COc1ccc(CCNC(=O)c2nnn(-c3ccc4c(c3)OCCO4)c2N)cc1OC	0.4	28.8*	-17.0	-0.1	-5.3	-5.2	64.0*	66.1*
CC(C)CC(N)c1csc(Nc2cnccn2)n1 (stereo not given)	.	.	-19.4	-1.1	.	.	.	.
Cc1ccc(O)c(C(=O)c2cc(C#N)c(=O)n(-c3c(C)n(C)n(-c4ccccc4)c3=O)c2)c1	-4.0	0.6	3.7	9.7	-11.1	3.7	.	.
Cc1nnsc1-c1nc2ccccc2[nH]1	-9.2	-1.9	i	-2.9	-8.3	-13.0	.	.
COc1ccc(-c2noc(-c3cccnc3)n2)cc1OC	35.0	0.8	19.6	-14.2	43.5	19.1	.	.
O=C(Nc1cccc2nsnc12)c1ccc(-c2cccc(Cl)c2)o1	9.1	17.5*	-370.1	9.3	32.0	12.0	1.6	-9.5
CC1(C)CN=C(N(Cc2ccccc2)C(=O)Nc2ccccc2)S1	-6.2	19.0*	0.8	4.0	-0.5	-9.0	29.4*	18.7*
Cc1cccc(NC(=O)CSc2nnc(Cn3nnc(-c4ccccc4)n3)n2-c2ccccc2)c1	-2.5	21.1*	1.5	4.4	-3.0	0.2	5.1	-9.6
O=c1oc(Nc2ccc(F)cc2)nc2ccccc12	4.1	18.2*	-267.0	0.8	28.1	4.7	8.9	-20.6
Cc1nn(C(C)(C)C)c(C)c1/C=N/OC(=O)Nc1ccc(Cl)c(Cl)c1	44.0	78.3*	16.3	0.6	59.2*	42.7	85.9*	84.9*
COCCNC(=O)c1cccc(OC2CCN(Cc3ccc(F)c(OC)c3)CC2)c1	-6.0	-2.4	-1.1	0.5	1.3	0.3	.	.
O=C(COC(=O)c1ccc[n+]([O-])c1)Nc1ccc(Cl)cc1[N+](=O)[O-]	4.4	.	9.6	-0.4	4.1	-0.3	.	.
SMILES	SENP7 inh	HSP90 inh	SENP8 block-1	SENP1 inh	SENP6 block	SENP8 block-2	HSP90 inh confirm	FLuc counter
COc1cnc(-c2cccc(C(F)(F)F)c2)c(NC(=O)c2cc3ccccc3s2)n1	.	.	-7.5	4.1	.	.	.	.
N#CCc1ccc(NC(=O)/C=C/c2ccc([N+](=O)[O-])o2)cc1	.	59.9*	19.6	-18.9	.	.	9.0	-6.7
Cn1ccc(C(=O)Nc2sc3c(c2C(N)=O)CCCCC3)n1	4.1	18.6*	-28.9	-3.4	0.2	8.1	37.8*	19.0*
CCOC(=O)c1ccc(N(C(=O)CNC(=O)c2ccco2)C(C(=O)NCC2CCCO2)c2ccc(OC)c(OC)c2)cc1 (stereo not given)	-1.2	-2.1	3.5	0.8	14.4	2.0	.	.
CCN1CCN(Cc2ccc(NC(=O)Nc3ccccc3)cc2)CC1	-4.0	20.1*	13.8	2.9	6.1	0.2	28.6*	8.8
CCOc1cc(/C=N/Nc2cccc(C(=O)O)c2)ccc1OC(=O)c1ccccc1	-1.2	37.3*	-11.6	-0.2	-6.6	5.3	95.7*	32.2*
Cc1cc(Cl)ccc1OCC(=O)N(Cc1cccs1)C1CCS(=O)(=O)C1 (stereo not given)	2.4	22.9*	11.2	-1.5	-8.5	-1.4	2.2	-4.3
FC(F)(F)Oc1ccccc1C(c1nnnn1-c1ccc2c(c1)OCCO2)N1CCN(C/C=C/c2ccccc2)CC1 (stereo not given)	.	.	10.8	2.8	.	.	.	.
CCc1ccc(/C(C)=N/NC(=O)CNC(=O)/C=C/c2ccco2)cc1	-11.2	.	19.7	2.2	-22.7	-1.4	.	.
CCc1nc2ccc(C(=O)Nc3cccc(OCC(=O)N(C)C)c3)cn2c1N(C)C(=O)c1ccncc1	.	.	20.1	-4.6	.	.	.	.
COC(=O)C1=C(C)N(c2ccc(Cl)c(Cl)c2)C(=O)C1	-0.8	1.9	-6.2	-68.5	4.5	0.6	.	.
O=C(c1ccco1)N1CCN(Cc2cc(=O)c(OCc3ccccc3F)co2)CC1	6.5	.	8.4	-0.2	1.2	-3.8	.	.
Cc1cccc(NC(=O)CSc2nc3ccc(NC(=O)CSc4nnnn4-c4ccccc4)cc3s2)c1C	-6.1	54.8*	.	.	-12.3	-5.7	22.4*	-9.5
O=C(CSc1nnc2c(Cl)cc(Cl)cn12)N1CCN(c2ccc(F)cc2)CC1	-6.7	-3.4	13.0	1.0	-26.3	-9.7	.	.
COC(=O)c1ccc(NC(=O)c2ccc3nsnc3c2)cc1	9.0	68.5*	1.3	1.8	-1.2	1.7	-14.6	-27.3
COc1ccc(NC(=O)O/N=C/c2c(C)nn(C(C)(C)C)c2C)cc1	1.4	32.8*	9.2	0.8	1.6	-2.5	50.7*	52.9*
CCOC(=O)/C(C#N)=C\c1cc(C)n(-c2ccccc2)c1C	3.4	49.9*	-94.6	-5.4	-29.6	-16.6	62.7*	61.7*
c1cncc(Nc2nc(-c3cccnc3)cs2)c1	8.2	14.7	17.9	0.9	7.1	-4.9	.	.
C#CCOCCOCCOCCNc1nc(N2CCN(C(=O)[C@H]([C@@H](C)CC)n3cc([C@@H](N)Cc4ccc(O)cc4)nn3)CC2)nc(N2CCN(C(=O)[C@H](Cc3cc4ccccc4[nH]3)n3cc([C@@H](N)C(C)CC)nn3)CC2)n1 (stereo not given in full)	-7.2	18.8*	.	.	-20.9	1.0	9.7	-9.7

Source: PubChem
